# In ChEMBL document CHEMBL1122632, “Synthesis and antitumor activity of cis-dichloroplatinum (II)-N-aminated nucleoside complexes” (J Med Chem, 1984):
# Several values for one entry are separate records, joined by “and”; a condition that tells them apart may be missing. Identical values can stand only once.
# Key:
# L1210 [1] = experiment: In vitro inhibition of L1210 (murine leukemia) cell growth.; assay type: functional, cell-based, Mus musculus
# Summary of the method: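 L1210 cells (10^5 in 1 mL) were grown in RPMI 1640 with 10% FCS and kanamycin, at 37 °C in CO2, for 48 h. Compounds were heated at 110 °C for 8 h, dissolved in medium and tested at ≥6 concentrations. Viability was scored by 0.17% Trypan blue exclusion against drug-free controls. IC50 was the concentration halving living cell number, taken from the log-probit dose-response curve.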
# L1210 [2] = experiment: Ratio of median survival time of the mice bearing L1210 cells in treated(T) vs. control(C) at a dose of 10 mg/kg x 2 days; assay type: functional, organism-based; parameters: dose 10 mg/kg; settings: Mus musculus
# Summary of the method: (§1)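 (BALB/c × DBA/2)F1 mice (20 g) were implanted ip with 10^4 L1210 cells. Compounds in saline (0.2 mL) were given ip on days 1 and 5; doses above 100 mg/kg were homogenized with Nikkol (7× by weight). Activity was scored as median survival time of treated mice and expressed as T/C, the ratio of treated to control median survival time.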
# L1210 [3] = experiment: Ratio of median survival time of the mice bearing L1210 cells in treated(T) vs. control(C) at a dose of 100 mg/kg x 2 days; assay type: functional, organism-based; parameters: dose 100 mg/kg; settings: Mus musculus; summary of the method: as §1
# L1210 [4] = experiment: Ratio of median survival time of the mice bearing L1210 cells in treated(T) vs. control(C) at a dose of 200 mg/kg x 2 days; assay type: functional, organism-based; parameters: dose 200 mg/kg; settings: Mus musculus; summary of the method: as §1
# L1210 [5] = experiment: Ratio of median survival time of the mice bearing L1210 cells in treated(T) vs. control(C) at a dose of 25 mg/kg x 2 days; assay type: functional, organism-based; parameters: dose 25 mg/kg; settings: Mus musculus; summary of the method: as §1
# L1210 [6] = experiment: Ratio of median survival time of the mice bearing L1210 cells in treated(T) vs. control(C) at a dose of 300 mg/kg x 2 days; assay type: functional, organism-based; parameters: dose 300 mg/kg; settings: Mus musculus; summary of the method: as §1
# L1210 [7] = experiment: Ratio of median survival time of the mice bearing L1210 cells in treated(T) vs. control(C) at a dose of 50 mg/kg x 2 days; assay type: functional, organism-based; parameters: dose 50 mg/kg; settings: Mus musculus; summary of the method: as §1
# L1210 [8] = experiment: Median survival time (MST) of mice bearing L1210 cells was determined at a dose of 50 mg/kg x 2 days administered ip.; assay type: functional, organism-based; parameters: dose 50 mg/kg; settings: Mus musculus; summary of the method: as §1
# L1210 [9] = experiment: Median survival time (MST) of mice bearing L1210 cells was determined at a dose of 25 mg/kg x 2 days administered ip.; assay type: functional, organism-based; parameters: dose 25 mg/kg; settings: Mus musculus; summary of the method: as §1
# L1210 [10] = experiment: Median survival time (MST) of mice bearing L1210 cells was determined at a dose of 100 mg/kg x 2 days administered ip.; assay type: functional, organism-based; parameters: dose 100 mg/kg; settings: Mus musculus; summary of the method: as §1
# L1210 [11] = experiment: Median survival time (MST) of mice bearing L1210 cells was determined at a dose of 200 mg/kg x 2 days administered ip.; assay type: functional, organism-based; parameters: dose 200 mg/kg; settings: Mus musculus; summary of the method: as §1
# L1210 [12] = experiment: Median survival time (MST) of mice bearing L1210 cells was determined at a dose of 300 mg/kg x 2 days administered ip.; assay type: functional, organism-based; parameters: dose 300 mg/kg; settings: Mus musculus; summary of the method: as §1
# L1210 [13] = experiment: Median survival time (MST) of mice bearing L1210 cells was determined at a dose of 10 mg/kg x 2 days administered ip.; assay type: functional, organism-based; parameters: dose 10 mg/kg; settings: Mus musculus; summary of the method: as §1
# Mus musculus [14] = experiment: Blood urea nitrogen values in ICR mice after intraperitoneal administration at an equivalent molar dose of the LD50 of […](13 mg/kg) on day 3; assay type: functional, organism-based
# Summary of the method: (§2)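 ICR mice (25-30 weeks, 39 ± 4 g), 5-6 per group, given one ip dose of 0.043 mmol/kg, equimolar to 13 mg/kg cis-DDP. On days 3, 6 and 9, blood was drawn from the heart under ether anesthesia and stored frozen. BUN was measured later by a modified urease indophenol method. Results are mean ± SD, mg/100 mL blood, compared with untreated controls.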
# Mus musculus [15] = experiment: Blood urea nitrogen values in ICR mice after intraperitoneal administration at an equivalent molar dose of the LD50 of […](13 mg/kg) on day 6; assay type: functional, organism-based; summary of the method: as §2
# Mus musculus [16] = experiment: Blood urea nitrogen values in ICR mice after intraperitoneal administration at an equivalent molar dose of the LD50 of […](13 mg/kg) on day 9; assay type: functional, organism-based; summary of the method: as §2
# Mus musculus [17] = experiment: Effect on body weight in ICR mice was determined after intraperitoneal administration on day 3; assay type: functional, organism-based
# Summary of the method: (§3)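 ICR mice (25-30 weeks, 39 ± 4 g), 5-6 per group, given one ip dose of 0.043 mmol/kg, equimolar to 13 mg/kg cis-DDP. Body and kidney weights were taken on days 3, 6 and 9 and compared with untreated controls. Weights are paired, mean ± SD.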
# Mus musculus [18] = experiment: Effect on body weight in ICR mice was determined after intraperitoneal administration on day 6; assay type: functional, organism-based; summary of the method: as §3
# Mus musculus [19] = experiment: Effect on body weight in ICR mice was determined after intraperitoneal administration on day 9; assay type: functional, organism-based; summary of the method: as §3
# Mus musculus [20] = experiment: Effect on kidney weight in ICR mice was determined after intraperitoneal administration on day 3; assay type: functional, organism-based; summary of the method: as §3
# Mus musculus [21] = experiment: Effect on kidney weight in ICR mice was determined after intraperitoneal administration on day 6; assay type: functional, organism-based; summary of the method: as §3
# Mus musculus [22] = experiment: Effect on kidney weight in ICR mice was determined after intraperitoneal administration on day 9; assay type: functional, organism-based; summary of the method: as §3
# L1210 [23] = experiment: Ratio of median survival time of the mice bearing L1210 cells in treated(T) vs. control(C) at a dose of 600 mg/kg x 2 days; assay type: functional, organism-based; parameters: dose 600 mg/kg; settings: Mus musculus; summary of the method: as §1
# L1210 [24] = experiment: Ratio of median survival time of the mice bearing L1210 cells in treated(T) vs. control(C) at a dose of 900 mg/kg x 2 days; assay type: functional, organism-based; parameters: dose 900 mg/kg; settings: Mus musculus; summary of the method: as §1
# L1210 [25] = experiment: Median survival time (MST) of mice bearing L1210 cells was determined at a dose of 600 mg/kg x 2 days administered ip.; assay type: functional, organism-based; parameters: dose 600 mg/kg; settings: Mus musculus; summary of the method: as §1
# L1210 [26] = experiment: Median survival time (MST) of mice bearing L1210 cells was determined at a dose of 900 mg/kg x 2 days administered ip.; assay type: functional, organism-based; parameters: dose 900 mg/kg; settings: Mus musculus; summary of the method: as §1
# L1210 [27] = experiment: Ratio of median survival time of the mice bearing L1210 cells in treated(T) vs. control(C) at a dose of 800 mg/kg x 2 days; assay type: functional, organism-based; parameters: dose 800 mg/kg; settings: Mus musculus; summary of the method: as §1
# L1210 [28] = experiment: Median survival time (MST) of mice bearing L1210 cells was determined at a dose of 800 mg/kg x 2 days administered ip.; assay type: functional, organism-based; parameters: dose 800 mg/kg; settings: Mus musculus; summary of the method: as §1
# Mus musculus [29] = experiment: Blood urea nitrogen values in ICR mice after intraperitoneal administration at an equivalent molar dose of the LD50 of […](13 mg/kg) on day 9; All death; assay type: functional, organism-based; summary of the method: as §2
# Mus musculus [30] = experiment: Effect on body weight in ICR mice was determined after intraperitoneal administration on day 9; All death; assay type: functional, organism-based; summary of the method: as §3
Compound,IC50 (L1210 [1]; l1210) [µg/mL],"IC50 (L1210 [1]; l1210, read-out: IC50) [µM]",T/C (L1210 [3]) [%],T/C (L1210 [4]) [%],T/C (L1210 [5]) [%],T/C (L1210 [7]) [%],MST (L1210 [8]) [days],MST (L1210 [9]) [days],MST (L1210 [10]) [days],MST (L1210 [11]) [days],Blood urea nitrogen (Mus musculus [14]) [mg 100ml-1],Blood urea nitrogen (Mus musculus [15]) [mg 100ml-1],Body weight (Mus musculus [17]),Body weight (Mus musculus [18]),Kidney weight (Mus musculus [20]),Kidney weight (Mus musculus [21]),other results
3-aminocytidine-dichloroplatinum (II) [listing 1 of 2 here],64,122,,,,,,,,,,,,,,,
3-aminocytidine-dichloroplatinum (II) [listing 2 of 2 here],,,131,138,125,125,10,10,10.5,11,22,26.3,35.6,39.9,545,637,T/C (L1210 [2]): 119%; T/C (L1210 [6]): 138%; MST (L1210 [12]): 11 days; MST (L1210 [13]): 9.5 days; Blood urea nitrogen (Mus musculus [16]): 28.7 mg 100ml-1; Body weight (Mus musculus [19]): 36.5; Kidney weight (Mus musculus [22]): 571
3-aminotubercidin-dichloroplatinum (II) [listing 1 of 2 here],4.9,8.96,,,,,,,,,,,,,,,
3-aminotubercidin-dichloroplatinum (II) [listing 2 of 2 here],,,144,144,125,131,10.5,10,11.5,11.5,24,22.8,38.4,39.4,587,686,T/C (L1210 [2]): 112%; T/C (L1210 [6]): 150%; T/C (L1210 [23]): 156%; T/C (L1210 [24]): 156%; MST (L1210 [25]): 12.5 days; MST (L1210 [26]): 12.5 days; MST (L1210 [12]): 12 days; MST (L1210 [13]): 9 days; Blood urea nitrogen (Mus musculus [16]): 26.3 mg 100ml-1; Body weight (Mus musculus [19]): 40; Kidney weight (Mus musculus [22]): 750
5-amino-1-beta-D-ribofuranosylimidazole-4-carboxamide-dichloroplatinum (II),,,111,122,100,100,9,9,10,11,,,,,,,T/C (L1210 [27]): 125%; MST (L1210 [28]): 10 days
Nc1ncnc2c1ccn2[C@@H]1O[C@H](CO)[C@@H](O)[C@H]1O [TUBERCIDIN],,,,,,,,,,,,,,,,,"IC50 (L1210 [1]; Mus musculus, L1210, read-out: IC50): 0.018 µg/mL and 67.7 nM"
CISPLATIN [listing 1 of 2 here],0.19,0.633,,,,,,,,,,,,,,,
CISPLATIN [listing 2 of 2 here],,,,,,,,,,,37,45.3,34,31,599,555,Blood urea nitrogen (Mus musculus [29]): All death; Body weight (Mus musculus [30]): All death
